Columns and labels:
[1] = molecular target: Phosphatidylinositol 4,5-bisphosphate 3-kinase catalytic subunit alpha isoform (Mus musculus, UniProt P42337); assay: Inhibition of mouse wild type PI3Kalpha expressed in Sf21 cells co-expressing N-terminal His-tagged human p85a using L-alpha-phosphatidylinositol substrate by TLC based phosphor imaging
[2] = molecular target: Phosphatidylinositol 4,5-bisphosphate 3-kinase catalytic subunit beta isoform (Homo sapiens, UniProt P42338); assay: Inhibition of human wild type PI3Kbeta expressed in Sf21 cells co-expressing N-terminal His-tagged human p85a using L-alpha-phosphatidylinositol substrate by TLC based phosphor imaging
[3] = Cytotoxicity against BALB/c mouse lymph node cells at 10 uM after 24 hrs MTT assay
[4] = molecular target: T1, Phosphatidylinositol 4,5-bisphosphate 3-kinase catalytic subunit delta isoform (Homo sapiens, UniProt O00329); assay: Inhibition of PI3Kdelta expressed in cells co-expressing N-terminal His-tagged human p85a using L-alpha-phosphatidylinositol substrate by TLC based phosphor imaging; assay type: cell-based
T1 sequence (O00329 whole entry): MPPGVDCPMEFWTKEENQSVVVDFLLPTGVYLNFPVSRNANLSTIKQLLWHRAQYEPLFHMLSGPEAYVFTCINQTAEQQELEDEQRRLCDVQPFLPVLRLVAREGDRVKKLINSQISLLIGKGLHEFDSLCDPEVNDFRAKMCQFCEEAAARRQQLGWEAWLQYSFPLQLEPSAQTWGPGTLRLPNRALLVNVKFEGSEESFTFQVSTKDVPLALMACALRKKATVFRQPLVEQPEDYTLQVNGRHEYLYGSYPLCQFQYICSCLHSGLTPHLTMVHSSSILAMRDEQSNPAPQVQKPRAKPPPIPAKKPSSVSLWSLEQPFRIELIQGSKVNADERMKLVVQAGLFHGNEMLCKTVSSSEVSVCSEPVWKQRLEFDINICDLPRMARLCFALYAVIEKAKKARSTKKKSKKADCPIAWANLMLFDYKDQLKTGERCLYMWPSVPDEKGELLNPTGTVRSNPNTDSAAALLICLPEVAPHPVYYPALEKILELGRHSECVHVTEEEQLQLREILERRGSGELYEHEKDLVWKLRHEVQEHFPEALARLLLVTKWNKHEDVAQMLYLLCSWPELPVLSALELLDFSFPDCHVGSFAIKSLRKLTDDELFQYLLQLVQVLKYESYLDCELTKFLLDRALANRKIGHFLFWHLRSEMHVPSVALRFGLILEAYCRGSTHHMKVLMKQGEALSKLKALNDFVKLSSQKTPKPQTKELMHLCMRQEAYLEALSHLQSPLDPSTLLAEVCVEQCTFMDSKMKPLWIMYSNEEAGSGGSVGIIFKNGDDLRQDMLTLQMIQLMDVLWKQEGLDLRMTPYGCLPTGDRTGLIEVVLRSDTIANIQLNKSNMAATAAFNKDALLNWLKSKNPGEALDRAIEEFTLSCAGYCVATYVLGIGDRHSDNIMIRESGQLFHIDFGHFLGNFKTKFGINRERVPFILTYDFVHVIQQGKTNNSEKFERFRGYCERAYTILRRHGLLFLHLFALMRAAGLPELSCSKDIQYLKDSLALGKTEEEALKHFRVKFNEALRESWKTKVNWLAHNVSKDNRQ

[5] = Immunosuppressive activity in BALB/c mouse lymph node cells assessed as inhibition of concanavalin A-stimulated cell proliferation at 1 uM administered 24 hrs post concanavalin A stimulation and measured 72 hrs after compound dosing by MTT assay; assay type: functional
Procedure, shortened: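 BALB/c mouse lymph node cells, 5 × 10^5 per well, stimulated with 5 µg/mL ConA for 24 h, then left untreated or given compound at 1 µM for 72 h. MTT added 4 h before the end, formazan dissolved in DMSO, OD570 read. Inhibition = (control OD570 − compound OD570)/control OD570 × 100, with untreated cells as control. Values are means of three experiments.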

[6] = Inhibition of N-terminal His-tagged bovine PI3Kgamma expressed in Sf21 cells using L-alpha-phosphatidylinositol substrate by TLC based phosphor imaging; set-up: species or system Bos taurus
[7] = Induction of apoptosis in BALB/c mouse concanavalin A-stimulated lymph node cells assessed as late apoptotic cells at 1 uM administered 24 hrs post concanavalin A stimulation and measured 24 hrs after by Annexin-V-FITC/propidium iodide staining based flow cytometry (reference value: 17.49 %); assay type: functional
[8] = test system: Mus musculus; assay: Induction of apoptosis in BALB/c mouse concanavalin A-stimulated lymph node cells assessed as late apoptotic cells administered 24 hrs post concanavalin A stimulation and measured 24 hrs after by Annexin-V-FITC/propidium iodide staining based flow cytometry; assay type: functional
[9] = Induction of apoptosis in BALB/c mouse concanavalin A-stimulated lymph node cells assessed as early apoptotic cells at 4 uM administered 24 hrs post concanavalin A stimulation and measured 24 hrs after by Annexin-V-FITC/propidium iodide staining based flow cytometry (reference value: 4.52 %); assay type: functional
[10] = Induction of apoptosis in BALB/c mouse concanavalin A-stimulated lymph node cells assessed as late apoptotic cells at 16 uM administered 24 hrs post concanavalin A stimulation and measured 24 hrs after by Annexin-V-FITC/propidium iodide staining based flow cytometry (reference value: 17.49 %); assay type: functional
[11] = Induction of apoptosis in BALB/c mouse concanavalin A-stimulated lymph node cells assessed as early apoptotic cells at 16 uM administered 24 hrs post concanavalin A stimulation and measured 24 hrs after by Annexin-V-FITC/propidium iodide staining based flow cytometry (reference value: 4.52 %); assay type: functional
[12] = Induction of apoptosis in BALB/c mouse concanavalin A-stimulated lymph node cells assessed as early apoptotic cells at 1 uM administered 24 hrs post concanavalin A stimulation and measured 24 hrs after by Annexin-V-FITC/propidium iodide staining based flow cytometry (reference value: 4.52 %); assay type: functional
[13] = Induction of apoptosis in BALB/c mouse concanavalin A-stimulated lymph node cells assessed as late apoptotic cells at 4 uM administered 24 hrs post concanavalin A stimulation and measured 24 hrs after by Annexin-V-FITC/propidium iodide staining based flow cytometry (reference value: 17.49 %); assay type: functional

Sequence of Phosphatidylinositol 4,5-bisphosphate 3-kinase catalytic subunit beta isoform (P42338 whole entry, canonical isoform): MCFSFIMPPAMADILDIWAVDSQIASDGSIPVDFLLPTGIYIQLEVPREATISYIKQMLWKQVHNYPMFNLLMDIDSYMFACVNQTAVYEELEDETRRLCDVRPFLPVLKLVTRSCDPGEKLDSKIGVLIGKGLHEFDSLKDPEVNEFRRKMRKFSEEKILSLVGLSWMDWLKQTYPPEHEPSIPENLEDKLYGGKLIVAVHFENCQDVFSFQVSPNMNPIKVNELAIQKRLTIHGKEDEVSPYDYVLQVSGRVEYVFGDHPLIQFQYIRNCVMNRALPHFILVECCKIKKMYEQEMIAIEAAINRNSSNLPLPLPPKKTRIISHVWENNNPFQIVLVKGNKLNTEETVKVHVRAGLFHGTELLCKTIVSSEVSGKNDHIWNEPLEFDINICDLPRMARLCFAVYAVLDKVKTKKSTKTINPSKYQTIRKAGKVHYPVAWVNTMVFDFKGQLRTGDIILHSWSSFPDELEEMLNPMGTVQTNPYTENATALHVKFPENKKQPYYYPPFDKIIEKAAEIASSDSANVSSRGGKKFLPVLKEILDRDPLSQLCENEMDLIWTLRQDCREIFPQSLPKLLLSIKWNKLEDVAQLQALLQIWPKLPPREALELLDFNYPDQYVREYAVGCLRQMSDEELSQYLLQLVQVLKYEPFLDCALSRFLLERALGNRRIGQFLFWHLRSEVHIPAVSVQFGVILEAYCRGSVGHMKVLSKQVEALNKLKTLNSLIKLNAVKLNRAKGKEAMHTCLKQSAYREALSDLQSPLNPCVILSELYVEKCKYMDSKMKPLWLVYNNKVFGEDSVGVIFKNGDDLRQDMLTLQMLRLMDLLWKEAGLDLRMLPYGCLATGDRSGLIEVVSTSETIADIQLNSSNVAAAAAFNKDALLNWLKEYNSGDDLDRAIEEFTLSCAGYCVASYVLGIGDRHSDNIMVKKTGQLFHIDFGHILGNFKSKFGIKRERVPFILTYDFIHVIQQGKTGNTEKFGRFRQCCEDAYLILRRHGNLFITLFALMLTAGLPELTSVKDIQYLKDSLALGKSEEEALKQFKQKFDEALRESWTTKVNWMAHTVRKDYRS
Sequence of Phosphatidylinositol 4,5-bisphosphate 3-kinase catalytic subunit alpha isoform (P42337 whole entry, canonical isoform): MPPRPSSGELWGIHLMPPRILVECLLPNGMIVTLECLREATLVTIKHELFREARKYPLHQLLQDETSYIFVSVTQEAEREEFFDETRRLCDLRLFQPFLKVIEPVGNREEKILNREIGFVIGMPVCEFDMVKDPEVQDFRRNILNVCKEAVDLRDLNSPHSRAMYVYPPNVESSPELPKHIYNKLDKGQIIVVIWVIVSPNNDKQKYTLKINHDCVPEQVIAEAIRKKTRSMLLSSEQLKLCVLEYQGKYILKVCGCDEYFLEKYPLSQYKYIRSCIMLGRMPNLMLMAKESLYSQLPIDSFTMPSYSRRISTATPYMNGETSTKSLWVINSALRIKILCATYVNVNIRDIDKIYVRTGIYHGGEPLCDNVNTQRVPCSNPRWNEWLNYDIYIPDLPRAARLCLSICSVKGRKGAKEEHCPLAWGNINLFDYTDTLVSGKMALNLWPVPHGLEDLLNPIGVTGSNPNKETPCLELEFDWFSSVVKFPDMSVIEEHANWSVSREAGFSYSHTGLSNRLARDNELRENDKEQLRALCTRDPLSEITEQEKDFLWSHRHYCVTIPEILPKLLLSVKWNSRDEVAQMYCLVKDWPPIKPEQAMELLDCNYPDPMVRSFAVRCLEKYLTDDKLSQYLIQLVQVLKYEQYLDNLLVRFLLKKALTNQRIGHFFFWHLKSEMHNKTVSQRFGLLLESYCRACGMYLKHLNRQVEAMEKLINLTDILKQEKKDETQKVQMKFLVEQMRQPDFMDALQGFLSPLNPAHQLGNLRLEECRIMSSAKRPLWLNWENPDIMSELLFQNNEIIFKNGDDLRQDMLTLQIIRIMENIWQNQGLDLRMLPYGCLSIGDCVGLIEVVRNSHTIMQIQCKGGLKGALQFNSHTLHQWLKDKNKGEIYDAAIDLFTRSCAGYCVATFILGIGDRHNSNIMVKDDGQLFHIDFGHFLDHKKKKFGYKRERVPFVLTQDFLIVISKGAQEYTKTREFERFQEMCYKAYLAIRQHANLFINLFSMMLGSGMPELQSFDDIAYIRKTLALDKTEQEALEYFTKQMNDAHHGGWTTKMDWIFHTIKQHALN

Compound	OD [3]	inhibition (INH) [5] [%]	other results
COc1ccc(-c2nnc(SCc3cccc(Cl)c3)o2)c(O)c1	0.9	22.03	IC50 [1]: 15.4 µM; IC50 [2]: 43.7 µM; IC50 [4]: > 100 µM; IC50 [6]: 1.87 µM
COc1ccc(-c2nnc(SCc3cccc(C)c3)o2)c(O)c1	1.12	16.28	
Cc1ccc(-c2nnc(SCc3cccc([N+](=O)[O-])c3)o2)c(O)c1	0.81	-4.36	
Cc1ccc(-c2nnc(SCc3ccc(F)cc3)o2)c(O)c1	0.82	4.5	
Cc1cccc(CSc2nnc(-c3ccc(C)cc3O)o2)c1	0.8	5.22	
COc1ccc(-c2nnc(SCc3ccccc3Cl)o2)c(O)c1	0.89	17.36	
COc1ccc(-c2nnc(SCc3ccc(Cl)cc3)o2)c(O)c1	0.87	11.96	
Cc1ccc(-c2nnc(SCc3ccc([N+](=O)[O-])cc3)o2)c(O)c1	0.89	38.76	IC50 [1]: 54.9 µM; Activity [7]: 26.59%; IC50 [2]: > 100 µM; Activity [8]: Dose-dependent effect; Activity [9]: 6.69%; Activity [10]: 96.35%; IC50 [4]: 25.6 µM; Activity [11]: 2.16%; Activity [12]: 6.26%; Activity [13]: 27.4%; IC50 [6]: 0.31 µM
Cc1ccc(C(=O)O)c(O)c1		3.52	
COc1ccc(-c2nnc(SCc3ccccc3)o2)c(O)c1	0.81	4.5	
Cc1ccc(-c2nnc(SCc3cccc(Cl)c3)o2)c(O)c1	0.7	-0.72	
Cc1ccc(-c2nnc(SCc3ccccc3[N+](=O)[O-])o2)c(O)c1	0.74	11.42	
Cc1ccc(-c2nnc(SCc3ccccc3)o2)c(O)c1	0.86	9.08	
COc1ccc(-c2nnc(SCc3cccc([N+](=O)[O-])c3)o2)c(O)c1	0.86	19.33	IC50 [1]: 17.9 µM; IC50 [2]: > 100 µM; IC50 [4]: 29.7 µM; IC50 [6]: 2.47 µM
Cc1ccc(-c2nnc(SCc3ccccc3Cl)o2)c(O)c1	0.79	8.99	
COc1cccc(CSc2nnc(-c3ccc(OC)cc3O)o2)c1	0.71	11.06	
COc1cccc(CSc2nnc(-c3ccc(C)cc3O)o2)c1	0.87	20.59	IC50 [1]: 1.97 µM; IC50 [2]: 13.6 µM; IC50 [4]: > 100 µM; IC50 [6]: 2.59 µM
C/C=C/C[C@@H](C)[C@@H](O)[C@H]1C(=O)N[C@@H](CC)C(=O)N(C)CC(=O)N(C)[C@@H](CC(C)C)C(=O)N[C@@H](C(C)C)C(=O)N(C)[C@@H](CC(C)C)C(=O)N[C@@H](C)C(=O)N[C@H](C)C(=O)N(C)[C@@H](CC(C)C)C(=O)N(C)[C@@H](CC(C)C)C(=O)N(C)[C@@H](C(C)C)C(=O)N1C [CYCLOSPORINE]		69.77	
COc1ccc(-c2nnc(SCc3ccc(C)cc3)o2)c(O)c1	0.9	6.29	
Cc1ccc(-c2nnc(SCc3ccccc3F)o2)c(O)c1	0.82	-6.92	
COc1ccc(CSc2nnc(-c3ccc(C)cc3O)o2)cc1	0.83	13.67	
COc1ccc(-c2nnc(SCc3ccccc3[N+](=O)[O-])o2)c(O)c1	0.91	3.96	
COc1ccc(C(=O)O)c(O)c1 [4-METHOXYSALICYLIC ACID]		7.34	
COc1ccc(CSc2nnc(-c3ccc(OC)cc3O)o2)cc1	0.75	11.33	
COc1ccc(-c2nnc(SCc3ccccc3F)o2)c(O)c1	0.79	34.35	IC50 [1]: 33.9 µM; IC50 [2]: 51.8 µM; IC50 [4]: 19 µM; IC50 [6]: 0.59 µM
Cc1ccc(CSc2nnc(-c3ccc(C)cc3O)o2)cc1	0.65	11.42	
O=c1cc(N2CCOCC2)oc2c(-c3ccccc3)cccc12 [LY-294002]			IC50 [4]: 0.57 µM
COc1ccc(-c2nnc(SCc3ccc(F)cc3)o2)c(O)c1	0.87	29.32	IC50 [1]: 31.2 µM; IC50 [2]: > 100 µM; IC50 [4]: 11.5 µM; IC50 [6]: 0.98 µM
COc1ccc(-c2nnc(SCc3ccc([N+](=O)[O-])cc3)o2)c(O)c1	0.83	14.39	
Cc1ccc(-c2nnc(SCc3ccc(Cl)cc3)o2)c(O)c1	0.75	13.4	

Source: ChEMBL document CHEMBL2016554, “Synthesis, biological evaluation and molecular docking studies of 1,3,4-oxadiazole derivatives as potential immunosuppressive agents” (Bioorg Med Chem, 2012)
